# A number with no mark means an inactive call. Inconclusive results are not listed. The source made the active and inactive calls.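 How the source made its calls, unless noted: active means growth inhibition above 25% in both replicates, a cutoff set 3 SD above the mean; inconclusive means above 25% in only one replicate; inactive means the rest.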
# Assays:
# [1] = OD615 S. cerevisiae growth inhibition, permissive medium, pilot counter-assay, permissive growth control for S. cerevisiae lifespan shortening project (AID 705); conditions: OD615, 24 h, at 10 µM, hits give high values
# Outline: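 Material: engineered DeaD yeast; compound dosing: one dose 10 µM, DMSO 0.25% final; measure: yeast growth inhibition indicated by reduced 24 h OD615; detection: OD615 turbidity read; incubation: cells pre-grown 4 h, then 24 h compound exposure, 30 °C humidified; medium: permissive synthetic complete medium with raffinose and galactose carbon sources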
# [2] = Restrictive medium S. cerevisiae growth inhibition, OD615, pilot screen of yeast lifespan reduction project, restrictive growth control (AID 706;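 active means growth inhibition above a set limit, 3 SD over mean compound inhibition, in both replicates, cut at about 43% in these data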;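 further: modified DeaD lifespan yeast strain shifted to restrictive glucose medium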); conditions: OD615, 48 h, at 10 µM, hits give high values
# Outline: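 material = engineered S. cerevisiae DeaD strain | medium = glucose-based CSMM-D restrictive medium | times = 4 h pre-incubation, 48 h exposure at 30 °C | technique = OD615 absorbance reading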
# [3] = viability gain of MRP-1-high H69AR cells under doxorubicin, pilot screen, MRP-1 activator project, CellTiter-Glo, duplicate (AID 807;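 active means viability increase at or above a cutoff of the median across tested compounds plus 3 SD, cut at about 8.5% in these data, passing the limit was not always enough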;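 further: compound pretreatment 18-22 h then 72 h combined with doxorubicin; 0% = doxorubicin alone and 100% = vehicle without doxorubicin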); conditions: H69AR viability with doxorubicin, CellTiter-Glo luminescence; at 10 µM; hits give high values
# [4] = growth suppression of beta-catenin knockout HCT116, pilot screen, human colon tumor cells (AID 823;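 active means cell viability at or below a set limit in both duplicate runs, the limit being the all-compound median minus 4 SD, cut at about 23% in these data, passing the limit was not always enough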;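 further: 0% = wells killed by 20 µM Hyamine and 100% = untreated DMSO cell wells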); conditions: CellTiter-Glo, 60 h, at 10 µM, hits give low values
# [5] = growth suppression of PTEN-deleted HCT116, pilot screen, cell-based, HCT116 clonal line, CellTiter-Glo (AID 824;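 active means viability at or below 27.92% in each of two runs, the all-compound median minus 4 SD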;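 further: 0% = 20 µM Hyamine control and 100% = vehicle cell control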); conditions: 60 h, at 10 µM, hits give low values
# [6] = inhibitors of the yeast RAM network, pilot screen, dse1pr::URA3 reporter, 5-FOA selection (AID 869;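 active means inhibition over a set limit, the all-compound mean plus 3 SD, in both replicate runs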;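 further: 0% = DMSO wells with no growth and 100% = 10 µM 1-NA-PP1 with full growth; RAM network block rescues cells from 5-FOA so hits raise OD615 growth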); conditions: S. cerevisiae dse1pr::URA3 5-FOA growth, OD615, 2 d; at 10 µM; hits give high values; strain carries analog-sensitive mutant Cbk1 kinase
# [7] = RAM signaling pathway blockade in yeast – S. cerevisiae, Pdr1DBD-CYC8 efflux-inhibited sensitized strain, primary screen (AID 1298;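 active means RAM network inhibition above 8.4% in each of two replicates, 3 SD over the compound average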;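 further: 0% = DMSO untreated cells without growth and 100% = 10 µM 1-NA-PP1 full growth; higher means more yeast growth rescued from 5-FOA killing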); conditions: S. cerevisiae cbk1-as DSE1-URA3 strain, 5-FOA growth OD615, 2 d; at 50 µM; hits give high values
SMILES,growth inhibition [1],growth inhibition [2],viability increase [3],viability [4],viability [5],inhibition [6],RAM network inhibition [7]
Cc1ccc(C)c(-n2nnnc2SCC(=O)Nc2cccc(-c3nnc4n3CCCCC4)c2)c1,12.3%,54.4% (active),-0.74%,97.7%,90.9%,1.77%,6.57%
CCCc1cc(C(=O)N(C2CCCCC2)C2CCCCC2)no1,4.36%,14.7%,-5.51%,74.5%,80.8%,1.57%,6.03%
OC(C#CCN1CCOCC1)c1cccs1 (configuration not stated),-5.03%,2.95%,-0.71%,102%,98.4%,2.15%,4.66%
CCC1(C(=O)O)NC(c2cccc(OC)c2O)C2C(=O)N(c3ccccc3)C(=O)C21 (configuration not stated),-6.47%,1.83%,-2.33%,102%,93.8%,3.62%,1.14%
O=C(Cn1nc(Cc2cccnc2)c2ccccc2c1=O)N1CCN(C(=O)c2ccco2)CC1,4.07%,0.805%,-0.74%,104%,104%,0.64%,2.7%
C=CCNc1nc2c(c(=O)[nH]c(=O)n2C)n1Cc1cccc(C)c1,2.89%,2.92%,-1.47%,102%,87.5%,2.04%,5.89%
Cc1ccc(N2Cc3ccccc3OC(C)C2=O)cc1 (configuration not stated),-1.43%,0.105%,-3.99%,90.3%,91.3%,0.735%,1.16%
Cc1ccccc1NC(=O)C1CC(Cl)=CCC1C(=O)O (configuration not stated),-2.29%,-0.385%,-0.5%,101%,96.9%,1.52%,6.8%
Cc1cc(NS(=O)(=O)c2ccc(NC(=O)Nc3ccccc3)cc2)no1,4.26%,-7.87%,1.41%,101%,103%,1.92%,1.02%
COC(=O)c1ccccc1NC(=O)Nc1nnc(N2CCCCC2C)s1 (configuration not stated),-8.82%,5.2%,-0.77%,64.3%,49.8%,0.815%,1.05%
CCCCn1c(C(C)NC(=O)COC)nc2ccccc21 (configuration not stated),-3.38%,1.68%,-0.01%,91.4%,101%,1.94%,0.2%
CCOCCOC(=O)C1=C(C)NC2=C(C(=O)CC(c3cccs3)C2)C1c1ccsc1 (configuration not stated),-1.18%,2.17%,-1.94%,93.5%,89.2%,2.27%,6.89%
COc1ccc(C2(O)CCN(C(=O)c3ccc4c(c3)OCO4)CC2)cc1,-12.1%,-15.2%,-0.75%,106%,101%,0.965%,0.72%
CCOC(=O)Cc1csc(SCn2nnc3ccccc3c2=O)n1,-8.4%,-9.13%,0.7%,94.8%,94.8%,2.31%,1.31%
O=S(=O)(NCCc1csc(-c2cccnc2)n1)c1ccc(Cl)s1,-15.7%,13.1%,0.96%,87.6%,85.5%,1.76%,3.12%
O=C(Cc1ccccc1)n1nc(-c2ccccc2)nc1NCc1ccco1,-16.6%,-14.8%,-2.03%,99.5%,98.1%,1.27%,4.38%
COc1ccc(S(=O)(=O)N(C)c2c(C)n(C)n(-c3ccccc3)c2=O)cc1OC,-5.13%,0.325%,-1.65%,95.5%,102%,0.535%,3.38%
Cc1ccc2c(c1)C(c1ccc(F)cc1)N(C(=O)C1CC1)CC(=O)N2 (configuration not stated),-3.41%,-4.04%,-1.19%,83%,75.2%,-0.015%,1.7%

SMILES,growth inhibition [1],growth inhibition [2],viability increase [3],viability [4],viability [5],inhibition [6],RAM network inhibition [7]
C=CCn1c(C)nc2c(c1=O)c1nc3ccccc3nc1n2-c1ccc(C)cc1,-4.19%,-2.97%,-1.62%,92.3%,82.2%,1.32%,4.86%
Cc1ccccc1CN1CCN(CC(=O)NCc2ccccn2)C1=O,4.21%,10.8%,1.17%,106%,108%,-0.32%,1.55%
CCOC(=O)c1c(CN2CCCCC2)n(C)c2ccc(OC)c(S(=O)(=O)c3ccccc3)c12,-6.81%,-19.7%,-3.9%,96.3%,92.4%,0.105%,3.27%
COC(=O)C1C(=O)C=C(N2CCOCC2)CC1(C)C (configuration not stated),-10.6%,-10.2%,-0.72%,96.4%,105%,0.685%,1.92%
CC(=O)N1c2ccccc2C(=O)C1N1CCCCC1 (configuration not stated),-3.63%,-9.52%,-3.42%,93.1%,84.4%,0.985%,-1.19%
CC1CCCCN1CCNC(=O)c1cnn2ccccc12 (configuration not stated),-12.7%,-9.32%,-1.7%,101%,91.6%,2.58%,0.01%
Cn1c(Cn2c(=O)sc3ccccc32)nnc1SCC(=O)NCC1CCCO1 (configuration not stated),-6.81%,-7.68%,-1.15%,99.3%,90%,0.85%,2.22%
Cc1nc(CNS(=O)(=O)c2ccccc2F)cs1,-2.92%,0.715%,-0.6%,94.1%,91.5%,0.335%,-0.57%
COc1ccccc1OCCC(=O)OCC(=O)NC(=O)NC(C)(C)C,-2.01%,-17.1%,-1.52%,85.7%,84.3%,2.56%,0.79%
Cc1ccccc1-n1c(Cn2c(=O)sc3ccccc32)nnc1SCC(=O)Nc1nccs1,-3.9%,-13%,-5.13%,75.2%,59.9%,2.25%,5.86%
O=C(Nc1cccnc1)c1cc(-c2ccc(Br)cc2)on1,-9.68%,-9.79%,0.92%,100%,95.9%,0.76%,6.96%
C=C(C)CC1N(c2cccc(OC)c2)C(=O)C2C(C(=O)O)C3C=CC21O3 (configuration not stated),-5.17%,4.84%,-1.04%,103%,95.3%,-0.415%,5.36%
CCOc1ccc(-c2cc(CCCC(=O)NCc3cccnc3)no2)cc1,0.205%,12.9%,-3.69%,82.2%,92.9%,0.54%,2.74%
Cc1cc(C)cc(OCC(=O)Nc2cccc(-c3nc4ncccc4o3)c2)c1,-7.77%,-1.93%,-1.93%,65.4%,59.7%,3.17%,6.74%
CCOC(=O)CSC1=C(C#N)C(c2ccccc2Cl)C(C(=O)OC)C(=O)N1 (configuration not stated),-8.45%,-0.68%,-0.9%,90.3%,91.8%,0.14%,2.05%
CCOc1ccc(C2CC(c3ccc(OC)c(OC)c3)n3nc(N)nc3N2)cc1 (configuration not stated),2.68%,5.4%,0.31%,101%,92.7%,2.06%,5.15%
COc1c2c(nc3ccccc13)OC(C(C)(O)COC(C)=O)C2 (configuration not stated),-2.59%,5.38%,-1.44%,98.6%,95.7%,0.275%,1.41%
Cc1cc(NS(=O)(=O)c2ccc(NC(=O)CCCC(=O)O)cc2)nc(C)n1,-5.33%,-3.05%,-1.07%,102%,92.2%,-0.135%,3.87%
